Assay type in all cases: functional
Experiment [1] relates to Pseudomonas aeruginosa. As to the kind of experiment: Antibacterial activity against Pseudomonas aeruginosa 100609 after 20 hrs by broth microdilution assay. A digest of the protocol: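 Broth microdilution in TSB per CLSI: a 5 × 10^5 CFU/ml inoculum (OD660 0.02) was added to serial twofold antibiotic dilutions. Plates were shaken at 37°C for 20 h. MIC was the lowest concentration with no visible growth, determined in triplicate.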
(In general: Dilution methods test growth across graded concentrations, often in twofold steps.)

Experiment [2] has as its system Pseudomonas aeruginosa. The experiment in a line: FIC index, ratio of MIC for Pseudomonas aeruginosa 100609 in presence of 250 ug/ml polyethylenimine to MIC for Pseudomonas aeruginosa 100609.
Experiment [3] has as its system Pseudomonas aeruginosa. As to the kind of experiment: FIC index, ratio of MIC for Pseudomonas aeruginosa 25619 in presence of 250 ug/ml polyethylenimine to MIC for Pseudomonas aeruginosa 25619. A digest of the protocol: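 Checkerboard combination of PEI (mean MW 10 kDa) with antibiotic against P. aeruginosa ATCC 25619, in TSB inoculated at about 5 × 10^5 CFU/ml, run in triplicate. ΣFIC was derived from the combination; 0.5 to 2.0 is read as indifference and ≥4.0 as antagonism.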

The subject of experiment [4] is Pseudomonas aeruginosa. The experiment in a line: Antibacterial activity against Pseudomonas aeruginosa 100609 assessed as reduction in bacterial count at 0.25 times MIC after 9 hrs by time-kill assay in presence of 250 ug/ml polyethylenimine relative to control. In a few lines: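 Time-kill assay: TSB was seeded from a 17-h preculture to 5 × 10^7 CFU/ml (set by OD660). Antibiotic was at 25% of MIC, with PEI at a final 250 nM (legend gives 250 μg/ml). Controls were PEI alone, antibiotic alone and bacteria alone. Viable counts on LB agar were taken at 0, 1.5, 3, 6 and 9 h, in triplicate. Synergy was a ≥2.0 mean log10 CFU/ml drop versus antibiotic alone.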

[5] abbreviates: Pseudomonas aeruginosa, 100609, 20 h.

In brackets after ≈: the same amount, converted by molar mass. Activity calls are given as the source filed them.

The term MIC denotes the smallest concentration in the dilution series that meets the test's criterion for growth inhibition. Low readings indicate inhibition by little substance, high ones a need for much substance. In turn, `CC1(C)S[C@@H]2[C@H](NC(=O)[C@H](N)c3ccccc3)C(=O)N2[C@H]1C(=O)O` [AMPICILLIN] registered an MIC with Pseudomonas aeruginosa [1] (setting [5]) of 2240 µg/mL (≈ 6410 µM).

For the compound `CC1(C)S[C@@H]2[C@H](NC(=O)C(C(=O)O)c3ccccc3)C(=O)N2[C@H]1C(=O)O` (some centres undefined) [CARBENICILLIN], the MIC in the experiment with Pseudomonas aeruginosa [1] (setting [5]) worked out at 2240 µg/mL (≈ 5920 µM).

On to `CO/N=C(\C(=O)N[C@@H]1C(=O)N2C(C(=O)O)=C(COC(C)=O)CS[C@H]12)c1csc(N)n1` [CEFOTAXIME], for which the “fractional inhibitory concentration index (FICI)” value in the experiment on Pseudomonas aeruginosa [2] was 0.14. The same compound came in with an MIC against Pseudomonas aeruginosa [1] (setting [5]) of 960 µg/mL (≈ 2110 µM).

On to `CC(C)(O/N=C(\C(=O)N[C@@H]1C(=O)N2C(C(=O)[O-])=C(C[n+]3ccccc3)CS[C@H]12)c1csc(N)n1)C(=O)O` [CEFTAZIDIME], for which the “fractional inhibitory concentration index (FICI)” value amounted to 0.04 in the experiment with Pseudomonas aeruginosa [2] and 0.09 in the experiment with Pseudomonas aeruginosa [3]. The minimal inhibitory concentration (MIC) in the experiment on Pseudomonas aeruginosa [1] (setting [5]) amounted to 400 µg/mL (≈ 732 µM). The “fold change (FC)” value in the experiment on Pseudomonas aeruginosa [4] is reported as 100000.

As for `O=C(N[C@H](CO)[C@H](O)c1ccc([N+](=O)[O-])cc1)C(Cl)Cl` [CHLORAMPHENICOL], the “fractional inhibitory concentration index (FICI)” value in the experiment with Pseudomonas aeruginosa [2] worked out at 0.41. The MIC against Pseudomonas aeruginosa [1] (setting [5]) turned out to be 100 µg/mL (≈ 309 µM). Besides, in the experiment on Pseudomonas aeruginosa [4], the “fold change (FC)” value is reported as 100000.

Regarding `O=C(O)c1cn(C2CC2)c2cc(N3CCNCC3)c(F)cc2c1=O` [CIPROFLOXACIN], in the experiment on Pseudomonas aeruginosa [2], the “fractional inhibitory concentration index (FICI)” value was determined as 1. Moreover, the minimum inhibitory concentration (MIC) in the experiment on Pseudomonas aeruginosa [1] (setting [5]) was 30 µg/mL (≈ 90.5 µM).

`CC[C@H]1OC(=O)[C@H](C)[C@@H](O[C@H]2C[C@@](C)(OC)[C@@H](O)[C@H](C)O2)[C@H](C)[C@@H](O[C@@H]2O[C@H](C)C[C@H](N(C)C)[C@H]2O)[C@](C)(O)C[C@@H](C)C(=O)[C@H](C)[C@@H](O)[C@]1(C)O` [ERYTHROMYCIN]: in the experiment on Pseudomonas aeruginosa [2], the “fractional inhibitory concentration index (FICI)” value is 1. The MIC against Pseudomonas aeruginosa [1] (setting [5]) came to 140 µg/mL (≈ 191 µM).

For `NC[C@@H]1O[C@@H](O[C@H]2[C@H](O)[C@@H](O[C@H]3O[C@H](CO)[C@@H](O)[C@H](N)[C@H]3O)[C@H](N)C[C@@H]2N)[C@@H](O)[C@H](O)[C@H]1O` [KANAMYCIN A], the “fractional inhibitory concentration index (FICI)” value with Pseudomonas aeruginosa [2] is 1.21. Further, in the experiment with Pseudomonas aeruginosa [1] (setting [5]), the MIC came out at 1600 µg/mL (≈ 3300 µM).

`CCn1cc(C(=O)O)c(=O)c2cc(F)c(N3CCNCC3)cc21` [NORFLOXACIN]: the “fractional inhibitory concentration index (FICI)” value in the experiment on Pseudomonas aeruginosa [2] was determined as 0.68. This compound also registered a minimum inhibitory concentration (MIC) in the experiment on Pseudomonas aeruginosa [1] (setting [5]) of 15 µg/mL (≈ 47 µM).

On to `CO[C@@H]1[C@@H](OC(N)=O)[C@@H](O)[C@H](Oc2ccc3c(O)c(NC(=O)c4ccc(O)c(CC=C(C)C)c4)c(=O)oc3c2C)OC1(C)C` [NOVOBIOCIN], for which the fractional inhibitory concentration index (FICI) with Pseudomonas aeruginosa [2] stood at 0.1; in the experiment with Pseudomonas aeruginosa [3] it was 0.35. In the experiment on Pseudomonas aeruginosa [1] (setting [5]), this compound returned an MIC of 1600 µg/mL (≈ 2610 µM). Besides, the “fold change (FC)” value in the experiment with Pseudomonas aeruginosa [4] is on record as 100000000.

Take `CC1COc2c(N3CCN(C)CC3)c(F)cc3c(=O)c(C(=O)O)cn1c23` (centres undefined) [OFLOXACIN]: the “fractional inhibitory concentration index (FICI)” value in the experiment with Pseudomonas aeruginosa [2] is 1. In the experiment with Pseudomonas aeruginosa [1] (setting [5]), this compound yielded an MIC of 10 µg/mL (≈ 27.7 µM).

In the experiment on Pseudomonas aeruginosa [1] (setting [5]), `CCN1CCN(C(=O)N[C@@H](C(=O)N[C@@H]2C(=O)N3[C@@H]2SC(C)(C)[C@@H]3C(=O)O)c2ccccc2)C(=O)C1=O` [PIPERACILLIN] showed an MIC of 40 µg/mL (≈ 77.3 µM).

On to `CO[C@H]1/C=C/O[C@@]2(C)Oc3c(C)c(O)c4c(O)c(c(/C=N/N5CCN(C)CC5)c(O)c4c3C2=O)NC(=O)/C(C)=C\C=C\[C@H](C)[C@H](O)[C@@H](C)[C@@H](O)[C@@H](C)[C@H](OC(C)=O)[C@@H]1C` [RIFAMPIN], for which the “fractional inhibitory concentration index (FICI)” value with Pseudomonas aeruginosa [2] was determined as 0.05. In the experiment with Pseudomonas aeruginosa [1] (setting [5]), this compound gave a minimum inhibitory concentration (MIC) of 20 µg/mL (≈ 24.3 µM). Besides, the “fold change (FC)” value in the experiment on Pseudomonas aeruginosa [4] came out at 100000.

Consider `CN(C)[C@@H]1C(O)=C(C(N)=O)C(=O)[C@@]2(O)C(O)=C3C(=O)c4c(O)cccc4[C@@](C)(O)[C@H]3C[C@@H]12` [TETRACYCLINE], for which the “fractional inhibitory concentration index (FICI)” value in the experiment on Pseudomonas aeruginosa [2] was 1. The compound also displayed a minimal inhibitory concentration (MIC) against Pseudomonas aeruginosa [1] (setting [5]) of 20 µg/mL (≈ 45 µM).

For the compound `CC1(C)S[C@@H]2[C@H](NC(=O)[C@H](C(=O)O)c3ccsc3)C(=O)N2[C@H]1C(=O)O` [TICARCILLIN], the MIC against Pseudomonas aeruginosa [1] (setting [5]) came out at 1120 µg/mL (≈ 2910 µM).

`NC[C@H]1O[C@H](O[C@H]2[C@H](O)[C@@H](O[C@H]3O[C@H](CO)[C@@H](O)[C@H](N)[C@H]3O)[C@H](N)C[C@@H]2N)[C@H](N)C[C@@H]1O` [TOBRAMYCIN]: in the experiment on Pseudomonas aeruginosa [2], the “fractional inhibitory concentration index (FICI)” value is 4.81. Further, inhibition of growth in the experiment with Pseudomonas aeruginosa [1] (setting [5]) (MIC) required 50 µg/mL (≈ 107 µM).

In the case of `CN[C@H](CC(C)C)C(=O)N[C@H]1C(=O)N[C@@H](CC(N)=O)C(=O)N[C@H]2C(=O)N[C@H]3C(=O)N[C@H](C(=O)N[C@H](C(=O)O)c4cc(O)cc(O)c4-c4cc3ccc4O)[C@H](O)c3ccc(c(Cl)c3)Oc3cc2cc(c3O[C@@H]2O[C@H](CO)[C@@H](O)[C@H](O)[C@H]2O[C@H]2C[C@](C)(N)[C@H](O)[C@H](C)O2)Oc2ccc(cc2Cl)[C@H]1O` [VANCOMYCIN], in the experiment on Pseudomonas aeruginosa [2], the “fractional inhibitory concentration index (FICI)” value turned out to be 3.4. For the same compound, in the experiment with Pseudomonas aeruginosa [1] (setting [5]), the lowest concentration to inhibit growth (MIC) was 1120 µg/mL (≈ 773 µM). Further, in the experiment with Pseudomonas aeruginosa [4], the result was inactive.

Regarding COLISTIN, in the experiment on Pseudomonas aeruginosa [2], the fractional inhibitory concentration index (FICI) amounted to 2.01. This compound came in with a minimum inhibitory concentration (MIC) in the experiment with Pseudomonas aeruginosa [1] of 5 µg/mL.

For the compound GENTAMICIN, the fractional inhibitory concentration index (FICI) in the experiment on Pseudomonas aeruginosa [2] came out at 1.72. Also, it took 1120 µg/mL to inhibit growth in the experiment with Pseudomonas aeruginosa [1] (MIC).

With POLYMYXIN B, the fractional inhibitory concentration index (FICI) in the experiment with Pseudomonas aeruginosa [2] worked out at 2.01. For the same compound, the minimal inhibitory concentration (MIC) against Pseudomonas aeruginosa [1] turned out to be 5 µg/mL. Moreover, the outcome in the experiment on Pseudomonas aeruginosa [4] was inactive.

For the origin of these results see ChEMBL document CHEMBL1275410, “Synergy between polyethylenimine and different families of antibiotics against a resistant clinical isolate of Pseudomonas aeruginosa” (2008).
